Assay results from ChEMBL document CHEMBL1153564 (Antimicrob Agents Chemother, 2008).
≈ marks a conversion by molar mass, not a printed value. Calls of active or inactive are those of the source. The calls are words filed in the database; no cut-off is given here. Starred links: 1 amine or outer side, 2 acyl side, 3 side chain; linkers in the order of their positions; H or OH if unused. Positions of bridges follow the written chain, without caps; N, C: chain ends. Non-standard residues stand in square brackets, D forms with d. Residues, ends and D or L forms follow the SMILES beside them. *: point of attachment. pTerphenylCO(4''-OnC5H11) = CCCCCOc1ccc(-c2ccc(-c3ccc(C(=O)*)cc3)cc2)cc1; Orn(4R-OH,5R-OH) = O=C([C@H](C[C@@H](O)[C@@H](O)N[*:3])N[*:1])[*:2]; hTyr(3S-OH,4S-OH) = N[C@H](C(=O)O)[C@H](O)[C@@H](O)c1ccc(O)cc1; Pro(3S-OH,4S-Me) = C[C@H]1CN[C@H](C(=O)O)[C@H]1O; Hyp = O=C(O)[C@@H]1C[C@@H](O)CN1

Assays:
Nakaseomyces glabratus [1] = assay: Antifungal activity against Candida glabrata 570 infected in neutropenic ICR/Swiss mouse candidiasis model assessed as dose required for 1-log10 reduction in […] per kidney administered intraperitoneally every 24 hrs up to 4 days measured per 24 hrs; type: functional
In short: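 Neutropenic mouse disseminated candidiasis, with i.p. therapy starting 2 h after i.v. infection. Five total doses of 0.078–20 mg/kg/24 h were given q24h for 4 days, three mice per dose. Kidney CFU were counted at the end and compared with untreated controls. The dose giving a 1 log10 CFU/kidney reduction was derived from the sigmoid Hill dose–effect model.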

Nakaseomyces glabratus [2] = assay: Antifungal activity against Candida glabrata 5592 assessed as partial growth inhibition after 24 hrs by CLSI end point method; type: functional; settings: Nakaseomyces glabratus, 5592, 24 h
In short: (§1)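 Two end points were read against the drug-free control well: partial growth inhibition (the CLSI end point) and complete inhibition. Run in duplicate on four separate occasions; the value is the mean. Drug stock was made in DMSO and diluted in 0.9% NaCl.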

Candida albicans [3] = assay: Antifungal activity against Candida albicans 98-210 infected in neutropenic ICR/Swiss mouse candidiasis model assessed as dose required to maintain […] of 3.81 +/- 0.33 log10CFU per kidney administered intraperitoneally every 24 hrs up to 4 days measured per 24 hrs; type: functional
In short: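 Neutropenic mice (cyclophosphamide sc on days −4, −1 and +2) were infected iv 2 h before therapy. Five total doses from 0.078 to 20 mg/kg/24 h were given ip q24h for 4 days, three mice per regimen. Kidney CFU were measured at the end of therapy. Static and 1-log-kill doses were derived from a Hill sigmoid dose-effect fit.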

Candida albicans [4] = assay: Antifungal activity against Candida albicans K-1 infected in neutropenic ICR/Swiss mouse candidiasis model assessed as dose required to maintain […] of 3.81 +/- 0.33 log10CFU per kidney administered intraperitoneally every 24 hrs up to 4 days measured per 24 hrs; type: functional
In short: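 Neutropenic mice (cyclophosphamide sc 150 mg/kg day −4, 100 mg/kg day −1 and day +2) infected iv via tail vein, 2 h before therapy. Drug given ip in 0.2 ml, diluted from DMSO stock in 0.9% NaCl, q24h for 4 days over five dose levels (0.078–20 mg/kg/24 h), 3 mice per regimen. Kidney CFU on SDA. Static dose taken from a sigmoid Emax (Hill) fit.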

Nakaseomyces glabratus [5] = assay: Antifungal activity against Candida glabrata 5376 infected in neutropenic ICR/Swiss mouse candidiasis model assessed as dose required for 1-log10 reduction in […] per kidney administered intraperitoneally every 24 hrs up to 4 days measured per 96 hrs; type: functional
In short: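 Neutropenic ICR/Swiss mice infected i.v. with the strain; therapy began 2 h later. Total doses of 1.25–320 mg/kg/96 h were given i.p. as 1, 2, 4 or 6 doses (q96h, q48h, q24h, q16h), three mice per regimen. Kidney CFU were counted after 4 days. Effect is the change from untreated controls at the end of therapy.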

Candida albicans [6] = assay: Antifungal activity against Candida albicans K-1 infected in neutropenic ICR/Swiss mouse candidiasis model assessed as dose required for 1-log10 reduction in […] per kidney administered intraperitoneally every 48 hrs up to 4 days measured per 96 hrs; type: functional
In short: (§2)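 Neutropenic mice were infected iv with C. albicans K-1 2 h before therapy. Total doses of 1.25, 5, 20, 80 and 320 mg/kg/96 h were split into 1, 2, 4 or 6 ip doses (q96h, q48h, q24h, q16h), three mice per regimen. Effect is the log10 CFU/kidney relative to untreated controls at 96 h. Static and 1-log doses were taken from a Hill model fit.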

Candida albicans [7] = assay: Antifungal activity against Candida albicans K-1 infected in neutropenic ICR/Swiss mouse candidiasis model assessed as dose required to maintain […] of 3.90 +/- 0.15 log10CFU per kidney administered intraperitoneally every 16 hrs up to 4 days measured per 96 hrs; type: functional; in short: as §2
Nakaseomyces glabratus [8] = assay: Antifungal activity against Candida glabrata 35315 assessed as complete growth inhibition after 24 hrs by CLSI end point method; type: functional; settings: Nakaseomyces glabratus, 35315, 24 h; in short: as §1
Candida albicans [9] = assay: Antifungal activity against Candida albicans K-1 infected in neutropenic ICR/Swiss mouse candidiasis model assessed as reduction of […] in kidney at 1.25 mg/kg, ip administered 2 hrs postinfection as single dose measured within 1 to 4 hrs post dosing by time-kill assay; type: functional, organism-based; design: dose 1.25 mg/kg
In short: (§3)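 Neutropenic mice given a single ip dose (1.25, 5 or 20 mg/kg) 2 h after tail-vein infection. Kidneys from 3 mice per time point collected nine times over 96 h. Homogenates serially diluted 1:10 and plated on SDA, 24 h at 35°C. Detection limit 100 CFU/ml.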

Nakaseomyces glabratus [10] = assay: Antifungal activity against Candida glabrata 5376 infected in neutropenic ICR/Swiss mouse candidiasis model assessed as reduction of […] in kidney at 5 mg/kg, ip administered 2 hrs postinfection as single dose measured within 1 to 4 hrs post dosing by time-kill assay; type: functional, organism-based; design: dose 5 mg/kg
In short: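 Neutropenic mice were infected i.v. and 2 h later given a single i.p. dose (1.25, 5 or 20 mg/kg). Groups of three treated and three control mice were killed at intervals over 96 h, and kidney CFU were counted on SDA (limit 100 CFU/ml). The post-antifungal effect is t − c: the time for a 1 log10 CFU/kidney increase once serum levels fall below the MIC in treated mice, minus the same time in controls.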

[11] = AUC (0 to infinity) in serum of neutropenic ICR/Swiss mouse candidiasis model at 20 mg/kg, ip by reverse-phase high-pressure liquid chromatography; type: ADME, organism-based; design: time infinity, dose 20 mg/kg, route intraperitoneal
In short: (§4)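 Single ip dose in 0.2 ml to infected neutropenic mice. Serum from groups of three isoflurane-anaesthetised mice at 1, 4, 8, 12, 24 and 48 h, stored −80°C. Drug measured by reverse-phase HPLC with fluorescence detection against loratadine internal standard (calibration 10–50,000 ng/ml). Noncompartmental analysis; AUC by trapezoidal rule.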

Nakaseomyces glabratus [12] = assay: Antifungal activity against Candida glabrata 513 assessed as complete growth inhibition after 24 hrs by CLSI end point method; type: functional; settings: Nakaseomyces glabratus, 513, 24 h; in short: as §1
[13] = Steady state AUC in human at 100 mg/day; type: ADME, organism-based; settings: in vivo
Candida albicans [14] = assay: Antifungal activity against Candida albicans K-1 assessed as partial growth inhibition after 24 hrs by CLSI end point method; type: functional; settings: K-1, 24 h
In short: (§5)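 CLSI M27-A2 broth dilution. Two end points read against the drug-free control well: partial inhibition (CLSI end point) and complete inhibition. Run in duplicate on four separate occasions; value is the mean. Drug stock in DMSO, diluted in 0.9% NaCl.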

Nakaseomyces glabratus [15] = assay: Antifungal activity against Candida glabrata 5376 assessed as partial growth inhibition after 24 hrs by CLSI end point method; type: functional; settings: Nakaseomyces glabratus, 5376, 24 h; in short: as §1
Nakaseomyces glabratus [16] = assay: Antifungal activity against Candida glabrata 5376 infected in neutropenic ICR/Swiss mouse candidiasis model assessed as reduction of […] in kidney at 1.25 mg/kg, ip administered 2 hrs postinfection as single dose measured within 1 to 4 hrs post dosing by time-kill assay; type: functional, organism-based; design: dose 1.25 mg/kg; in short: as §3
[17] = AUC (0 to infinity) in serum of neutropenic ICR/Swiss mouse candidiasis model at 5 mg/kg, ip by reverse-phase high-pressure liquid chromatography; type: ADME, organism-based; design: time infinity, dose 5 mg/kg, route intraperitoneal; in short: as §4
Nakaseomyces glabratus [18] = assay: Antifungal activity against Candida glabrata 34341 assessed as complete growth inhibition after 24 hrs by CLSI end point method; type: functional; settings: Nakaseomyces glabratus, 34341, 24 h; in short: as §1
Candida albicans [19] = assay: Antifungal activity against Candida albicans K-1 assessed as complete growth inhibition after 24 hrs by CLSI end point method; type: functional; settings: K-1, 24 h; in short: as §5

CCCCCOc1ccc(-c2ccc(-c3ccc(C(=O)N[C@H]4C[C@@H](O)[C@@H](O)NC(=O)[C@@H]5[C@@H](O)[C@@H](C)CN5C(=O)[C@H]([C@@H](C)O)NC(=O)[C@H]([C@H](O)[C@@H](O)c5ccc(O)cc5)NC(=O)[C@@H]5C[C@@H](O)CN5C(=O)[C@H]([C@@H](C)O)NC4=O)cc3)cc2)cc1 [ANIDULAFUNGIN] ({pTerphenylCO(4''-OnC5H11)}-[Orn(4R-OH,5R-OH)]T[Hyp][hTyr(3S-OH,4S-OH)]T[Pro(3S-OH,4S-Me)]; lactam 1-C)
Activity (Nakaseomyces glabratus [1]): 3.72 mg/kg | MIC (Nakaseomyces glabratus [2]): 0.06 µg/mL (≈ 0.0526 µM) | Activity (Candida albicans [3]): 3.37 mg/kg | Activity (Candida albicans [4]): 1.25 mg/kg | Activity (Nakaseomyces glabratus [5]): 30.8 mg/kg | Activity (Candida albicans [6]): 9.19 mg/kg | Activity (Candida albicans [7]): 16.5 mg/kg | MIC (Nakaseomyces glabratus [8]): 1 µg/mL (≈ 0.877 µM) | Activity (Candida albicans [9]): Active | Activity (Nakaseomyces glabratus [10]): Active | AUC(0-inf) [11]: 382 µg·h/mL | MIC (Nakaseomyces glabratus [12]): 0.12 µg/mL (≈ 0.105 µM) | AUC [13]: 112 µg·h/mL | MIC (Candida albicans [14]): 0.015 µg/mL (≈ 0.0132 µM) | MIC (Nakaseomyces glabratus [15]): 0.03 µg/mL (≈ 0.0263 µM) | Activity (Nakaseomyces glabratus [16]): Active | AUC(0-inf) [17]: 96 µg·h/mL | MIC (Nakaseomyces glabratus [18]): 1 µg/mL (≈ 0.877 µM) | MIC (Candida albicans [19]): 0.12 µg/mL (≈ 0.105 µM)
